The MIC is the least concentration at which growth counts as inhibited.

Assay [1] concerns Streptococcus gordonii. Put plainly: Effect on pbp2B gene expression in penicillin-resistant Streptococcus gordonii with penicillin binding protein PR1_2 evolved mutation assessed as relative luciferase units relative to control. The format is functional, organism-based. Summed up:
(§1)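 pbp promoter–luc transcriptional fusions integrated into the chromosome of resistant strain PR1_2evolved. Cells grown at 37°C in BHI without aeration from a 1/100 overnight inoculum. Penicillin G at 1/2× or 1/8× MIC added at OD620 0.12. Samples taken into sodium citrate pH 5.5, with 1 mM D-luciferin solution in glycylglycine/MgSO4 buffer added. Light read 10 s at 22°C; RLU normalised to OD620, expressed as % of untreated; means of six experiments.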

Assay [2] deals with Streptococcus gordonii. Put plainly: Antibacterial activity against penicillin-resistant Streptococcus gordonii with penicillin binding protein PR1_2 evolved mutation. The assay is classed as functional.
Assay [3] deals with Streptococcus gordonii. Put plainly: Increase in pbp2A gene expression in penicillin-resistant Streptococcus gordonii with penicillin binding protein PR1_2 evolved mutation assessed as relative luciferase units relative to control. The format is functional. Summed up:
as §1

The subject of assay [4] is Streptococcus gordonii. Put plainly: Increase in pbp1A gene expression in penicillin-resistant Streptococcus gordonii with penicillin binding protein PR1_2 evolved mutation at 1/2 times MIC assessed as relative luciferase units relative to control. The format is functional, organism-based. The essentials: as §1
The test system of assay [5] is Streptococcus gordonii. The assay is described as follows: Increase in pbp2X gene expression in penicillin-resistant Streptococcus gordonii with penicillin binding protein PR1_2 evolved mutation assessed as relative luciferase units relative to control. The format is functional. Summed up:
as §1

Assay [6] deals with Streptococcus gordonii. The assay is described as follows: Antibacterial activity against wild type penicillin-susceptible Streptococcus gordonii at 4 times MIC. The assay is classed as functional, organism-based. The essentials: (§2)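 S. gordonii was grown at 37°C in BHI broth without aeration from a 1/100 inoculum of an overnight culture. Penicillin G was added once OD620 reached 0.12, and growth was followed by OD620 against an untreated culture.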

The subject of assay [7] is Streptococcus gordonii. Put plainly: Increase in pbp1B gene expression in penicillin-resistant Streptococcus gordonii with penicillin binding protein PR1_2 evolved mutation assessed as relative luciferase units relative to control. The format is functional. Summed up:
as §1

Assay [8] relates to Streptococcus gordonii. The assay is described as follows: Effect on pbp2X gene expression in penicillin-resistant Streptococcus gordonii with penicillin binding protein PR1_2 evolved mutation assessed as relative luciferase units relative to control. The assay is classed as functional, organism-based. Summed up: as §1
In assay [9] the test system is Streptococcus gordonii. Put plainly: Antibacterial activity against wild type penicillin-susceptible Streptococcus gordonii at 2 times MIC. The format is functional, organism-based. Summed up: as §2
Assay [10] has as its system Streptococcus gordonii. The assay is described as follows: Induction of pbp2A gene expression in wild type penicillin-susceptible Streptococcus gordonii assessed as relative luciferase units relative to control. The format is functional, organism-based. Summed up:
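The pbp2A promoter was fused to promoterless luc on the chromosome (integrative pJDC9) in S. gordonii grown in BHI at 37°C, and penicillin G was added at OD620 0.12. Samples of 100 µl went into sodium citrate pH 5.5, then 50 µl of 1 mM D-luciferin in glycylglycine/MgSO4 buffer was added. Light was read for 10 s after a 2 s delay at 22°C, normalized to OD620, and expressed as % of the untreated culture.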

The subject of assay [11] is Streptococcus gordonii. The assay is described as follows: Increase in pbp1A gene expression in penicillin-resistant Streptococcus gordonii with penicillin binding protein PR1_2 evolved mutation at 1/8 times MIC assessed as relative luciferase units relative to control. The format is functional, organism-based. The essentials: as §1
Assay [12] deals with Streptococcus gordonii. Put plainly: Antibacterial activity against Streptococcus gordonii with non penicillin binding protein mutation. The format is functional.
In assay [13] the test system is Streptococcus gordonii. The assay is described as follows: Antibacterial activity against Streptococcus gordonii with penicillin binding protein mutation. The assay is classed as functional.
The subject of assay [14] is Streptococcus gordonii. The assay is described as follows: Increase in pbp2A gene expression in penicillin-resistant Streptococcus gordonii with penicillin binding protein PR1_2 evolved mutation at 1/2 times MIC assessed as relative luciferase units relative to control. The assay is classed as functional, organism-based. The essentials:
as §1

Assay [15] relates to Streptococcus gordonii. The assay is described as follows: Increase in pbp1A gene expression in penicillin-resistant Streptococcus gordonii with penicillin binding protein PR1_2 evolved mutation assessed as relative luciferase units relative to control. The format is functional. Summed up: as §1
The test system of assay [16] is Streptococcus gordonii. The assay is described as follows: Increase in pbp2B gene expression in penicillin-resistant Streptococcus gordonii with penicillin binding protein PR1_2 evolved mutation assessed as relative luciferase units relative to control. The format is functional. Summed up:
as §1

Each structure is given as a SMILES string. Values after ≈ are worked out from the molar mass of the structure shown. Active and inactive are the calls of the source. No cut-off for these calls is given here.

Turning to `CC1(C)S[C@@H]2[C@H](NC(=O)Cc3ccccc3)C(=O)N2[C@H]1C(=O)O` [PENICILLIN G], in [1], the outcome was inactive. For the same molecule, the MIC in [2] is 2 µg/mL (≈ 5.98 µM); in [12], 0.008 µg/mL (≈ 0.0239 µM); in [13], 0.5 µg/mL (≈ 1.5 µM). In addition, the Activity in assay [3] was 1.59; in [5], 2.1; in assay [7], 0.7; in [15] it was 1.55; in assay [16] it was 1.39. Moreover, the outcome in [4], in assay [6], in assay [8], in [9], in [10] and in assay [11] was Active. In addition, the outcome in assay [14] was Active.

The record behind these values is ChEMBL document CHEMBL1155142, “Promoter and transcription analysis of penicillin-binding protein genes in Streptococcus gordonii” (2007).
